Phagocyt inh – inhibitors of macrophage phagocytosis; J774A.1 macrophage IgG-bead phagocytosis, imaging; inhibition, % at 5 µM; 110,000 compounds, 0.07% hits; AID 1029;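 active = inhibition above the mean of the plate negative controls plus 5 SD, cut at about 13% in these data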;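 note: phagocytic index as fraction of beads internalized from green versus red external bead signal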
Yeast growth inh – yeast BB579 growth reduction in restrictive medium. AID 804. 140,000 compounds, 0.51% hits. inhibition, % at 10 µM. S. cerevisiae BB579 growth, OD615, 48 h;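 active = inhibition above a set limit, 3 SD over the mean compound inhibition, cut at about 44% in these data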
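Test system: Saccharomyces cerevisiae DeaD strain BB579, replicative lifespan model yeast | Buffer or medium: Restrictive CSMM-D medium | Doses: One dose, 10 µM compound with 0.25% DMSO | Incubation: 48 h exposure, 30 °C | Detection: Culture absorbance at 615 nm | Control set: Amphotericin B at 10 µg/mL as positive control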
RAM inhibit – yeast RAM network inhibition; S. cerevisiae dse1pr::URA3 reporter, 5-FOA growth OD615, 2 d; analog-sensitive cbk1-as2 kinase mutant strain; 190,000 compounds, 1.8% hits; inhibition, % at 50 µM;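 active = inhibition above a set limit, 3 SD over mean compound inhibition, cut at about 8.4% in these data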;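 note: inhibition rescues growth on 5-FOA so higher OD means more RAM inhibition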
Yeast life ext – extends the lifespan of yeast; S. cerevisiae growth with nicotinamide, OD615; deaD strain in restrictive glucose medium; inhibition of the nicotinamide effect, % at 10 µM; 130,000 compounds, 0.68% hits; AID 775;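 active = inhibition above a set limit, placed 3 SD over the median of all compounds, cut at about 26% in these data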
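Material: Modified budding yeast, DeaD strain | Medium: Restrictive glucose medium | Probe or stimulus: 1.5 mM nicotinamide | Dosing: Single dose 10 µM compound, 0.25% DMSO | Times: 48 h at 30 °C | Technique: OD615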
Numbers stand for hits; n = inactive; x = no result shown. Most compounds without a hit are left out; they make up all but 2.7% or so of the library.

SMILES | Phagocyt inh | Yeast growth inh | RAM inhibit | Yeast life ext
COc1cc(-n2c(N)c(C(=O)NCc3ccco3)c3nc4ccccc4nc32)cc(OC)c1OC | n | n | 11.0 | n
CC(C)C(NC(=O)C12CC3CC(CC(C3)C1)C2)C(=O)N/N=C/C1=C(N2CCOCC2)C(=C\c2cccc([N+](=O)[O-])c2)/CC1 (configuration not stated) | n | n | 9.6 | n
C/C(=N\NC(=S)NCc1ccccc1)c1ccc2c(c1)OCCO2 | x | x | n | x
O=C(COc1ccc(-c2ccccc2)cc1)NNC(=O)NC1CCCCC1 | x | x | n | x
CC(C)(C)c1ccc(/C=C2\SC(=O)N(CCNC(=O)c3cccc(S(=O)(=O)N4CCOCC4)c3)C2=O)cc1 | n | n | n | n
Nc1[nH]n(-c2ccccc2)c(=O)c1N=Nc1ccc2c(c1)OCCO2 | x | x | n | x
CCOC(=O)c1ccc2c(c1)n(CC)c(/C=C/N(C)c1ccccc1)[n+]2CC | n | n | n | n
C=CCn1cc(C(=O)NCCCOCC)c(=O)c2cc(S(=O)(=O)N(CC)CC)ccc21 | n | n | n | n
O=[N+]([O-])c1ccccc1OCc1nc(-c2cccs2)no1 | x | x | n | x
CC1=CC(C)(C)N(S(=O)(=O)c2ccc(F)cc2)c2ccc(C)cc21 | n | n | n | n
O=C1Nc2ccccc2S/C1=C/Nc1cccc(Cl)c1 | x | n | 8.4 | n
CCOc1ccccc1NC1=C(Cl)C(=O)N(c2ccccc2)C1=O | n | n | n | n
CCCCn1c(/N=C/c2ccccc2NS(=O)(=O)c2ccc(C)cc2)nc2ccccc21 | n | n | n | 68
Cc1cc(NC(=O)CSc2ccc(-c3nc4cc(C)c(C)cc4[nH]3)cn2)no1 | n | n | 10.0 | n
Cn1cnnc1SC1c2cccc3cccc(c23)C1NS(=O)(=O)c1ccccc1 (configuration not stated) | n | n | n | n
Cc1cc2nc(-c3ccc(SCc4ccc(C(=O)O)cc4)nc3)[nH]c2cc1C | x | x | n | x
CCOC(=O)c1nnn(-c2nonc2N)c1CN1CCc2ccccc2C1 | n | n | n | 62
OC(CNCc1ccc(Cl)cc1)C(F)(F)F (configuration not stated) | x | x | n | x
CCCCOC(=O)Sc1nc2ccccc2o1 | n | 100 | n | n
Cn1c(=O)c2c(O)c(Cc3ccccc3)c(=O)[nH]c2n(C)c1=O | n | n | n | n
COc1ccc(Br)c(C(=O)NC2CCCC2)c1 | x | x | n | x
Cc1ccccc1OCCCN1C(=O)C(=O)c2cccc(C)c21 | n | 83 | n | n
O=C(NNC(=S)NC(=O)c1cccnc1)c1ccc(Cl)cc1 | x | n | n | n
O=C(NC(=S)NNC(=O)c1ccccc1O)c1ccco1 | n | n | n | 82
COC(=O)c1sccc1N/N=C/c1cccc(Oc2ccccc2)c1 | n | n | 8.5 | n
SMILES | Phagocyt inh | Yeast growth inh | RAM inhibit | Yeast life ext
CC(=O)N(C)c1ccc(NC(=O)c2ccc([N+](=O)[O-])cc2Cl)cc1 | n | n | n | n
Cc1cc(CNC(=O)c2cc(COc3c(F)cccc3F)on2)nn1C | x | x | n | x
CC(C)CN=Cc1c(O)c([N+](=O)[O-])cc2oc3c(c12)CCCC3 | n | 68 | n | n
CSc1nsc2nc(=O)c(/C=C3\C(C)=Nc4ccc(C)cc43)c(N)n12 | x | x | 9.3 | x
COc1c(Br)cc(Br)cc1/C=N/n1c(C)nnc1C | n | n | n | 37
O=[N+]([O-])c1ccc(N=Nc2ccc(O)cc2O)cc1 | n | 83 | n | n
O=C(O)c1nn(CCOc2cccc(Cl)c2)c(=O)c2ccccc12 | x | x | 8.8 | x
COc1cc(C)ccc1OCCOCCOc1cc(C)c(C)cc1Br | x | n | n | n
Nc1ccc(O)cc1C(=O)OCC(=O)c1ccc(C2CCCCC2)cc1 | n | n | 10.2 | n
CSc1ccc(S(=O)(=O)NCc2ccc(Cl)cc2Cl)cc1 | n | n | n | 88
O=C(CCl)NC(=O)NC12CC3CC(CC(C3)C1)C2 | n | n | n | 35.0
COc1cccc(COC(=O)c2nn(-c3ccccc3)nc2N)c1 | x | x | 9.7 | x
Cc1ccc(NC(=O)CSc2nnc(C)c(=O)n2N)c(C)c1 | n | n | n | n
Cc1ccc(CNC(=O)c2ccc(Cn3nc(C)c(Cl)c3C)o2)cc1 | n | 99 | n | n
COc1ccc(S(=O)(=O)N2CCCC(C(=O)NCCC(C)C)C2)cc1 (configuration not stated) | x | x | n | x
Cc1cc(C)n2nc(N)c(N=Nc3ccc(Cl)cc3)c2n1 | n | n | 9.5 | n
Cc1ccc(S(=O)(=O)N2CCCCC2)cc1NC(=O)COC(=O)Cc1cccc(C(F)(F)F)c1 | n | n | 9.2 | n

Screens: PubChem BioAssay, several laboratories
